According to ChEMBL document CHEMBL2439963, “Synthetic trimethyllysine receptors that bind histone 3, trimethyllysine 27 (H3K27me3) and disrupt its interaction with the epigenetic reader protein CBX7” (Bioorg Med Chem, 2013):

Columns and labels:
[1] = Inhibition of synthetic H3K27me3 peptide interaction to CBX7 after 15 mins by fluorescence polarization assay
Procedure, shortened: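 Calixarene was added at 0–10 mM, dissolved in water with 4 equiv NaOH. Incubated 15 min in the dark and read at ex 450/em 530 nm. mP was normalized to % complex, IC50 taken from a sigmoidal fit, triplicates averaged.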

[2] = Displacement of calixarene-LCG from synthetic H3K27me3 peptide
Procedure, shortened: (§1)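 Competitive lucigenin displacement: 0.5 µM lucigenin plus 1.25 µM calixarene in 0.01 M phosphate buffer pH 7.4, titrated with Ac-capped peptide (H3K27 0–1.5 mM; H3K27me3 0–0.5 mM). Emission read at λex 369 nm, λem 485 nm. Kd fitted by cubic competitive binding equations, with host–dye constant fixed from the prior direct titration. Duplicate determinations averaged.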

[3] = Displacement of calixarene-LCG from synthetic H3K27 peptide; procedure, shortened: as §1
[4] = Displacement of calixarene-LCG from synthetic H3K27 peptide by isothermal titration calorimetry analysis
[5] = Displacement of calixarene-LCG from synthetic H3K27me3 peptide by isothermal titration calorimetry analysis

Row | Structure (SMILES) | IC50 [1] [µM] | Kd [2] [µM] | Kd [3] [µM] | Kd [4] [µM] | Kd [5] [µM]
1 | Cc1ccc(S(=O)(=O)Nc2cc3c(O)c(c2)Cc2cc(S(=O)(=O)O)cc(c2O)Cc2cc(S(=O)(=O)O)cc(c2O)Cc2cc(S(=O)(=O)O)cc(c2O)C3)cc1 | > 2000 | > 100 | > 100 |  | 
2 | NC(=O)c1ccc(-c2cc3c(O)c(c2)Cc2cc(S(=O)(=O)O)cc(c2O)Cc2cc(S(=O)(=O)O)cc(c2O)Cc2cc(S(=O)(=O)O)cc(c2O)C3)cc1 | 590 | 1.86 | 23 |  | 
3 | COc1cccc(-c2cc3c(O)c(c2)Cc2cc(S(=O)(=O)O)cc(c2O)Cc2cc(S(=O)(=O)O)cc(c2O)Cc2cc(S(=O)(=O)O)cc(c2O)C3)c1OC | 1700 | 2.13 | 25 |  | 
4 | COc1ccc(-c2cc3c(O)c(c2)Cc2cc(S(=O)(=O)O)cc(c2O)Cc2cc(S(=O)(=O)O)cc(c2O)Cc2cc(S(=O)(=O)O)cc(c2O)C3)cc1 | 360 | 0.78 | 20 |  | 
5 | Cc1ccc(-c2cc3c(O)c(c2)Cc2cc(S(=O)(=O)O)cc(c2O)Cc2cc(S(=O)(=O)O)cc(c2O)Cc2cc(S(=O)(=O)O)cc(c2O)C3)cc1 | 230 | 0.34 | 2.7 |  | 
6 | N#Cc1ccc(-c2cc3c(O)c(c2)Cc2cc(S(=O)(=O)O)cc(c2O)Cc2cc(S(=O)(=O)O)cc(c2O)Cc2cc(S(=O)(=O)O)cc(c2O)C3)cc1 | 370 | 0.88 | 11.3 |  | 
7 | O=S(=O)(O)c1cc2c(O)c(c1)Cc1cc(S(=O)(=O)O)cc(c1O)Cc1cc(S(=O)(=O)O)cc(c1O)Cc1cc(Br)cc(c1O)C2 | 470 | 0.7 | 13.3 |  | 
8 | O=S(=O)(O)c1cc2c(O)c(c1)Cc1cc(S(=O)(=O)O)cc(c1O)Cc1cc(S(=O)(=O)O)cc(c1O)Cc1cc(-c3ccccc3)cc(c1O)C2 | 510 | 0.75 | 19 | 51.4 | 4.03
9 | O=[N+]([O-])c1cc2c(O)c(c1)Cc1cc(S(=O)(=O)O)cc(c1O)Cc1cc(S(=O)(=O)O)cc(c1O)Cc1cc(S(=O)(=O)O)cc(c1O)C2 | > 5000 | 10 | 30 |  | 
10 | O=S(=O)(O)c1cc2c(O)c(c1)Cc1cc(S(=O)(=O)O)cc(c1O)Cc1cc(S(=O)(=O)O)cc(c1O)Cc1cc(S(=O)(=O)O)cc(c1O)C2 | 2500 | 5.4 | 220 |  | 
